These results are taken from ChEMBL document CHEMBL1131263, “Substituted tetrahydropyrrolo[2,1-b]oxazol-5(6H)-ones and tetrahydropyrrolo[2,1-b]thiazol-5(6H)-ones as hypoglycemic agents” (1998).

The experiment can be described thus: lowest concentration at which glucose utilized was greater than or equal to 140% of control value tested in a glucose utilization L6 myocyte in vitro assay. Format: functional, Rattus norvegicus. The gist of the method: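 Differentiated rat L6 myotubes (day 11 or 13 after plating) exposed 20 h to compound in serum-free DMEM with 15 mM glucose and 1% final DMSO. Tested in quadruplicate at 3, 10, 30, 100, 300 µM. Glucose left in the medium read by glucose oxidase. Value is the lowest concentration giving at least 40% more utilization than control.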
On to `C/N=C(\S)N1CCS[C@@H]1c1ccc(Cl)cc1`, for which the “Lowest effective concentration for glucose utilization ≥140% of control” value is 300 µM.
For `OCc1cc(-c2ccccc2)no1`, the “Lowest effective concentration for glucose utilization ≥140% of control” value was greater than 300 µM.
As for `O=C1CC[C@]2(c3ccc(Cl)cc3)O[C@@H](CO)CN12`, the figure is greater than 300 µM; as for `O=C(Nc1ccccc1)N1C[C@H](COc2ccc(Cl)cc2)O[C@@H]1c1ccc(Cl)c(Cl)c1`, 30 µM; as for `O=C1CC[C@]2(c3ccncc3)O[C@H](COc3ccc(Cl)cc3)CN12`, 30 µM.
For `O=C1CC[C@]2(c3cccc4ccccc34)O[C@H](COc3ccc(Cl)cc3)CN12` the value was greater than 300 µM; for `CC(C)(O)c1cc(-c2ccc(Cl)cc2)no1`, 100 µM.
Consider `CC(C)(C)c1cc(CO)on1`, for which the “Lowest effective concentration for glucose utilization ≥140% of control” value was greater than 300 µM.
Consider `Clc1ccc(OCc2cc(-c3ccc(Cl)cc3)no2)cc1`, for which the “Lowest effective concentration for glucose utilization ≥140% of control” value was greater than 300 µM.
As for `CC(C)(C)[C@]12CCC(=O)N1C[C@H](COc1ccc(Cl)cc1)O2`, the figure is greater than 300 µM.
As for `O=C1CC[C@]2(c3ccc(Cl)c(C(F)(F)F)c3)O[C@@H](COc3ccc(Cl)cc3)CN12`, the figure is 300 µM; as for `O=C1CC[C@]2(c3ccc(Cl)cc3)O[C@H](CO)CN12`, greater than 300 µM.
For `O=C1CC[C@]2(C3CCCCC3)O[C@@H](COc3ccc(Cl)cc3)CN12` the value was greater than 300 µM; for `CC(=O)N1C[C@@H](COc2ccc(Cl)cc2)S[C@@H]1c1ccc(Cl)cc1`, 300 µM; for `OCc1cc(Cc2ccccc2)no1`, greater than 300 µM.
For `CC(C)C(=O)N1C[C@@H](COc2ccc(Cl)cc2)O[C@@H]1c1ccc(Cl)c(Cl)c1`, the “Lowest effective concentration for glucose utilization ≥140% of control” value came to 30 µM.
For the compound `COc1ccc([C@H]2O[C@H](COc3ccc(Cl)cc3)CN2C(C)=O)cc1`, the “Lowest effective concentration for glucose utilization ≥140% of control” value was greater than 300 µM.
For `CC(=O)N1C[C@H](COc2ccc(Cl)cc2)S[C@@H]1c1ccc(Cl)cc1` the value was 30 µM.
Take `Cc1cc(CO)on1`: the “Lowest effective concentration for glucose utilization ≥140% of control” value is greater than 300 µM.
For `CC1(C)C[C@]2(c3ccc(Oc4ccccc4)cc3)O[C@H](COc3ccc(Cl)cc3)CN2C1=O` the value was 30 µM.
For `O=C1CC[C@]2(c3ccc(Cl)c(Cl)c3)OC(COc3ccc(Cl)cc3)CN12` (single isomer, unassigned) the value was greater than 300 µM.
For `O=C1CC[C@]2(c3ccc(Cl)c(Cl)c3)O[C@@H](COc3ccc(Cl)cc3)CN12` the value was 30 µM; for `OCc1cc(-c2ccc(Cl)c(Cl)c2)no1`, 30 µM.
On to `O=C1CC[C@]2(c3ccccc3)OC[C@H](O)CN12`, for which the “Lowest effective concentration for glucose utilization ≥140% of control” value is greater than 300 µM.
Consider `O=C(O)c1cc(CO)on1`, for which the “Lowest effective concentration for glucose utilization ≥140% of control” value was greater than 300 µM.
As for `O=C1CCC[C@]2(c3ccc(Oc4ccccc4)cc3)O[C@H](COc3ccc(Cl)cc3)CN12`, the figure is 100 µM; as for `CN(C)C(=N)NC(=N)N.Cl` [METFORMIN HYDROCHLORIDE], 1000 µM; as for `CC(=O)N1C[C@H](COc2ccc(Cl)cc2)O[C@@H]1c1ccc(Cl)c(Cl)c1`, 30 µM.
As to `O=C1CC[C@]2(c3ccc(F)cc3)O[C@@H](COc3ccc(Cl)cc3)CN12`, the “Lowest effective concentration for glucose utilization ≥140% of control” value was greater than 300 µM.
Regarding `C[C@]12CCC(=O)N1C[C@@H](COc1ccc(Cl)cc1)O2`, the “Lowest effective concentration for glucose utilization ≥140% of control” value was greater than 300 µM.
For `CC1(C)C[C@]2(c3ccc(Oc4ccccc4)cc3)OCCN2C1=O` the value was 10 µM; for `CS(=O)(=O)N1CCS[C@@H]1c1ccc(Cl)cc1`, 300 µM; for `CC1(C)C[C@]2(c3ccc(Cl)cc3)O[C@@H](COc3ccc(Cl)cc3)CN2C1=O`, 100 µM.
As for `O=C1CC[C@]2(c3ccc(Cl)c(C(F)(F)F)c3)O[C@H](COc3ccc(Cl)cc3)CN12`, the “Lowest effective concentration for glucose utilization ≥140% of control” value was found to be 10 µM.
As for `COC(=O)COC[C@@H]1CN2C(=O)CC[C@]2(c2ccc(Cl)cc2)O1`, the figure is greater than 300 µM; as for `CC(=O)c1cc(CO)on1`, greater than 300 µM.
For `O=C1CC[C@]2(C3CCCCC3)O[C@H](COc3ccc(Cl)cc3)CN12` the value was 100 µM; for `CNC(=O)N1CCO[C@@H]1c1ccc(Cl)cc1`, greater than 300 µM; for `O=C1CC[C@]2(c3ccc(Cl)c(Cl)c3)O[C@H](COc3ccc(Cl)cc3)CN12`, 10 µM.
For `CS(=O)(=O)N1C[C@@H](COc2ccc(Cl)cc2)O[C@@H]1c1ccc(Cl)c(Cl)c1` the value was 30 µM; for `CNC(=O)N1CCS[C@@H]1c1ccc(Cl)cc1`, 300 µM; for `O=C1CC[C@]2(c3c[nH]c4ccccc34)O[C@H](COc3ccc(Cl)cc3)CN12`, greater than 300 µM.
Regarding `C/N=C(\S)N1CCO[C@@H]1c1ccc(Cl)cc1`, the “Lowest effective concentration for glucose utilization ≥140% of control” value was greater than 300 µM.
As for `CC(=O)N1CCS[C@@H]1c1ccc(Cl)cc1`, the figure is greater than 300 µM.
As for `O=C(Nc1ccccc1)N1C[C@@H](COc2ccc(Cl)cc2)O[C@@H]1c1ccc(Cl)c(Cl)c1`, the figure is 30 µM; as for `OCCc1cc(-c2ccc(Cl)cc2)no1`, 100 µM; as for `O=C(c1ccccc1)N1C[C@@H](COc2ccc(Cl)cc2)O[C@@H]1c1ccc(Cl)c(Cl)c1`, greater than 300 µM.
With `CC1(C)C[C@]2(c3ccc(Cl)cc3)O[C@H](COc3ccc(Cl)cc3)CN2C1=O`, the “Lowest effective concentration for glucose utilization ≥140% of control” value worked out at 30 µM.
As for `CC(=O)N1C[C@H](COc2ccc(Cl)cc2)O[C@@H]1c1ccc(Cl)c(C(F)(F)F)c1`, the figure is 30 µM.
For `COC(=O)c1cc(CO)on1` the value was greater than 300 µM; for `O=C1CC[C@]2(c3ccc(Cl)cc3)O[C@H](COCCO)CN12`, greater than 300 µM; for `CC(C)(C)OC[C@@H]1CN2C(=O)CC[C@]2(c2ccc(Cl)cc2)O1`, 300 µM.
As for `COc1ccc([C@H]2O[C@@H](COc3ccc(Cl)cc3)CN2C(C)=O)cc1`, the figure is greater than 300 µM; as for `O=C1CCC[C@]2(c3ccc(Cl)cc3)SCCN12`, greater than 300 µM.
On to `O=C(c1ccccc1)N1C[C@H](COc2ccc(Cl)cc2)O[C@@H]1c1ccc(Cl)c(Cl)c1`, for which the “Lowest effective concentration for glucose utilization ≥140% of control” value amounted to 300 µM.
On to `O=C1CC[C@]2(c3ccc(Cl)cc3)O[C@H](CNc3ccc(Cl)cc3)CN12`, for which the “Lowest effective concentration for glucose utilization ≥140% of control” value is greater than 300 µM.
As for `O=C1CC[C@]2(c3ccc(Cl)c(Cl)c3)O[C@H](CSc3ccc(Cl)cc3)CN12`, the figure is 100 µM; as for `OCc1cc(-c2ccc(Cl)cc2Cl)no1`, 300 µM.
As for `O=C1CC[C@]2(c3ccc(Cl)cc3)O[C@H](COc3ccc(Cl)cc3)CCN12`, the figure is greater than 300 µM; as for `O=C1CC[C@]2(c3ccc(Cl)cc3)O[C@H](CCc3ccccc3)CN12`, greater than 300 µM.
As for `O=C1CC[C@]2(c3ccc(Cl)cc3)O[C@@H](CNc3ccc(Cl)cc3)CN12`, the figure is greater than 300 µM; as for `O=C1CC[C@]2(c3ccc(-c4ccccc4)cc3)O[C@@H](COc3ccc(Cl)cc3)CN12`, greater than 300 µM; as for `O=C1CC[C@]2(c3cccnc3)O[C@@H](COc3ccc(Cl)cc3)CN12`, 300 µM.
Turning to `CC(=O)N1C[C@@H](COc2ccc(Cl)cc2)O[C@@H]1c1ccc(Cl)cc1`, the “Lowest effective concentration for glucose utilization ≥140% of control” value worked out at 100 µM.
As for `O=C1CC[C@]2(c3ccccc3)OC[C@@H](O)CN12`, the figure is greater than 300 µM; as for `O=C1CC[C@]2(c3ccc(Cl)c(Cl)c3)O[C@@H](CSc3ccc(Cl)cc3)CN12`, 100 µM.
With `COCc1cc(-c2ccc(Cl)cc2)no1`, the “Lowest effective concentration for glucose utilization ≥140% of control” value stood at 100 µM.
With `Cc1c(C)c2c(c(C)c1O)CCC(C)(COc1ccc(CC3SC(=O)NC3=O)cc1)O2` (configuration not stated) [TROGLITAZONE], the “Lowest effective concentration for glucose utilization ≥140% of control” value was determined as 30 µM.
For `COC(=O)N1C[C@@H](COc2ccc(Cl)cc2)O[C@@H]1c1ccc(Cl)c(Cl)c1` the value was 300 µM; for `O=C1CCC[C@]2(c3ccccc3)O[C@@H](COc3ccc(Cl)cc3)CN12`, greater than 300 µM.
For the compound `O=C1CC[C@]2(c3ccc(Cl)cc3)O[C@@H](CCc3ccccc3)CN12`, the “Lowest effective concentration for glucose utilization ≥140% of control” value was greater than 300 µM.
As for `CS(=O)(=O)N1C[C@H](COc2ccc(Cl)cc2)O[C@@H]1c1ccc(Cl)c(Cl)c1`, the figure is 30 µM.
